In general, IC80 refers to the concentration at which the effect reaches the 80% level. Low values mean an effect from little substance, high ones a need for much substance. As a reminder, the inhibition is how much of the control response was suppressed. Read a low inhibition as a response near the control. As usually defined, the MIC is the least concentration at which growth counts as inhibited.

In brackets after ≈: the same amount, converted by molar mass.

Series [1] deals with Trichosporon beigelii. The series is described as follows: Antifungal activity against Trichosporon beigelii 1188 after 24 hrs by broth microdilution method. The class given is functional. Summed up: (§1)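 In vitro antifungal screening against eight strains. Compounds tested at concentrations in the range 62.5–1.95 µmol/L.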
A general note: Broth dilution looks for growth in wells or tubes with falling amounts of substance.

The test system of series [2] is Candida albicans. The series is described as follows: Antifungal activity against Candida albicans ATCC 44859 after 24 hrs by broth microdilution method. The format is functional. As to conditions: ATCC 44859, 24 h. Summed up: as §1
For series [3], the system named is Trichophyton mentagrophytes. Briefly: Antifungal activity against Trichophyton mentagrophytes 445 after 48 hrs by broth microdilution method. The format is functional. Summed up: as §1
In series [4] the test system is Candida tropicalis. Briefly: Antifungal activity against Candida tropicalis ATCC 156 after 48 hrs by broth microdilution method. The format is functional. The conditions noted are these: ATCC 156, 48 h. Summed up:
as §1

Series [5] relates to Trichophyton mentagrophytes. Briefly: Antifungal activity against Trichophyton mentagrophytes 445 after 24 hrs by broth microdilution method. The format is functional. The essentials:
as §1

The subject of series [6] is Mycobacterium tuberculosis. The series is described as follows: Antitubercular activity against Mycobacterium tuberculosis H37Rv at 6.25 ug/ml by microplate alamar blue assay. The class given is functional. The essentials:
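Primary single-concentration screen at the TAACF against M. tuberculosis H37Rv (ATCC 27294) in BACTEC 12B medium, read by Microplate Alamar Blue Assay. Each compound was tested at 6.25 per mL, or at the molar equivalent of the highest-molecular-weight compound in its congener series.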
A general note: The colour change of resazurin is a common sign of viable cells or microbes.

The subject of series [7] is Aspergillus fumigatus. The series is described as follows: Antifungal activity against Aspergillus fumigatus 231 after 48 hrs by broth microdilution method. The class given is functional. Summed up: as §1
Series [8] in a line: Lipophilicity, log K of the compound. The class given is physicochemical. Summed up:
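Mobile phase used methanol as organic modifier. The capacity factor k was measured and log k calculated from it. Chiral compounds were measured several times.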

For series [9], the system named is Lichtheimia corymbifera. The series is described as follows: Antifungal activity against Absidia corymbifera 272 after 24 hrs by broth microdilution method. The class given is functional. The essentials: as §1
The test system of series [10] is Pichia kudriavzevii. Briefly: Antifungal activity against Candida krusei E28 after 24 hrs by broth microdilution method. The class given is functional. Summed up:
as §1

The test system of series [11] is Aspergillus fumigatus. The series is described as follows: Antifungal activity against Aspergillus fumigatus 231 after 24 hrs by broth microdilution method. The class given is functional. The essentials:
as §1

Series [12] deals with Mycobacterium tuberculosis. Briefly: Antitubercular activity against Mycobacterium tuberculosis H37Rv by microplate alamar blue assay. The format is functional.
The test system of series [13] is Candida tropicalis. Briefly: Antifungal activity against Candida tropicalis ATCC 156 after 24 hrs by broth microdilution method. The class given is functional. As to conditions: ATCC 156, 24 h. Summed up: as §1
Series [14] deals with Candida albicans. The series is described as follows: Antifungal activity against Candida albicans ATCC 44859 after 48 hrs by broth microdilution method. The format is functional. The conditions noted are these: ATCC 44859, 48 h. The essentials:
as §1

The subject of series [15] is Nakaseomyces glabratus. Briefly: Antifungal activity against Candida glabrata 20/I after 24 hrs by broth microdilution method. The format is functional. Summed up:
as §1

Series [16] deals with Pichia kudriavzevii. Briefly: Antifungal activity against Candida krusei E28 after 48 hrs by broth microdilution method. The format is functional. Summed up: as §1
The test system of series [17] is Trichosporon beigelii. The series is described as follows: Antifungal activity against Trichosporon beigelii 1188 after 48 hrs by broth microdilution method. The class given is functional. The essentials: as §1
Series [18] relates to Lichtheimia corymbifera. The series is described as follows: Antifungal activity against Absidia corymbifera 272 after 48 hrs by broth microdilution method. The format is functional. The essentials:
as §1

Series [19] concerns Nakaseomyces glabratus. Briefly: Antifungal activity against Candida glabrata 20/I after 48 hrs by broth microdilution method. The class given is functional. Summed up:
as §1

For the compound `O=C(CNC(=O)OCc1ccccc1)Oc1ccc(Cl)cc1C(=O)Nc1ccc(C(F)(F)F)cc1`, the IC80 in series [1] is 31.2 µg/mL (≈ 61.7 µM); in [2], 62.5 µg/mL (≈ 123 µM); in [3], 15.6 µg/mL (≈ 30.8 µM); in [4], > 125 µg/mL; in series [5] it was 15.6 µg/mL (≈ 30.8 µM); in series [7], > 125 µg/mL. For the same compound, the IC80 in series [9] came to 31.2 µg/mL (≈ 61.7 µM); in [10], 31.2 µg/mL (≈ 61.7 µM); in series [11], 125 µg/mL (≈ 247 µM); in series [13], 125 µg/mL (≈ 247 µM); in [14], 62.5 µg/mL (≈ 123 µM); in [15] it was 31.2 µg/mL (≈ 61.7 µM). Also, the IC80 in series [16] is 31.2 µg/mL (≈ 61.7 µM); in series [17] it was 31.2 µg/mL (≈ 61.7 µM); in series [18], 31.2 µg/mL (≈ 61.7 µM); in [19] it was > 125 µg/mL. Also, in [6], the inhibition at 6.25 µg/mL was 89%. For the same compound, the “log K” value in series [8] is reported as 0.7292. The minimum inhibitory concentration (MIC) in [12] is > 6.25 µg/mL.

With `C[C@H](NC(=O)OCc1ccccc1)C(=O)Oc1ccc(Cl)cc1C(=O)Nc1ccc(C(F)(F)F)cc1`, the IC80 turned out to be 62.5 µg/mL (≈ 120 µM) in [1]; 62.5 µg/mL (≈ 120 µM) in series [2]; 1.95 µg/mL (≈ 3.74 µM) in series [3]; 500 µg/mL (≈ 960 µM) in series [4]; 1.95 µg/mL (≈ 3.74 µM) in series [5]; 15.6 µg/mL (≈ 30 µM) in series [7]. Also, the IC80 stood at 31.2 µg/mL (≈ 60 µM) in series [9]; 7.81 µg/mL (≈ 15 µM) in [10]; 7.81 µg/mL (≈ 15 µM) in series [11]; 500 µg/mL (≈ 960 µM) in series [13]; 250 µg/mL (≈ 480 µM) in [14]; 125 µg/mL (≈ 240 µM) in series [15]. Also, the IC80 in [16] turned out to be 31.2 µg/mL (≈ 60 µM); in series [17], 250 µg/mL (≈ 480 µM); in series [18], 62.5 µg/mL (≈ 120 µM); in series [19], 250 µg/mL (≈ 480 µM). In addition, the inhibition at 6.25 µg/mL in series [6] came out at 99%. Moreover, in series [8], the “log K” value worked out at 0.8149. This compound had an MIC in series [12] of 3.13 µg/mL (≈ 6.01 µM).

In the case of `O=C(N[C@@H](Cc1ccccc1)C(=O)Oc1ccc(Cl)cc1C(=O)Nc1ccc(Cl)cc1)OCc1ccccc1`, the IC80 in [1] was 31.2 µg/mL (≈ 55.5 µM); in [2] it was 62.5 µg/mL (≈ 111 µM); in series [3] it was 7.81 µg/mL (≈ 13.9 µM); in [4] it was 31.2 µg/mL (≈ 55.5 µM); in series [5], 7.81 µg/mL (≈ 13.9 µM); in series [7] it was > 62.5 µg/mL. For the same compound, the IC80 in series [9] was 15.6 µg/mL (≈ 27.7 µM); in series [10], 15.6 µg/mL (≈ 27.7 µM); in series [11], > 62.5 µg/mL; in series [13], 31.2 µg/mL (≈ 55.5 µM); in [14], 62.5 µg/mL (≈ 111 µM); in series [15] it was 31.2 µg/mL (≈ 55.5 µM). In addition, the IC80 in series [16] turned out to be 15.6 µg/mL (≈ 27.7 µM); in series [17] it was 62.5 µg/mL (≈ 111 µM); in [18], 15.6 µg/mL (≈ 27.7 µM); in [19] it was 31.2 µg/mL (≈ 55.5 µM). The compound further gave an inhibition at 6.25 µg/mL in series [6] of 16%. In addition, the “log K” value in series [8] came out at 1.0971. The MIC in [12] is > 6.25 µg/mL.

Take `C[C@@H](NC(=O)OCc1ccccc1)C(=O)Oc1ccc(Cl)cc1C(=O)Nc1cccc(Cl)c1`: the IC80 in series [1] was > 62.5 µg/mL; in [2], 62.5 µg/mL (≈ 128 µM); in series [3] it was 7.81 µg/mL (≈ 16 µM); in [4] it was > 62.5 µg/mL; in series [5], 7.81 µg/mL (≈ 16 µM); in [7] it was > 62.5 µg/mL. The IC80 was 31.2 µg/mL (≈ 64.1 µM) in series [9]; 31.2 µg/mL (≈ 64.1 µM) in series [10]; > 62.5 µg/mL in series [11]; 62.5 µg/mL (≈ 128 µM) in series [13]; > 62.5 µg/mL in [14]; 62.5 µg/mL (≈ 128 µM) in [15]. The IC80 in series [16] is 31.2 µg/mL (≈ 64.1 µM); in series [17] it was > 62.5 µg/mL; in [18], 31.2 µg/mL (≈ 64.1 µM); in series [19] it was 62.5 µg/mL (≈ 128 µM). In [6], this compound registered an inhibition at 6.25 µg/mL of 36%. Moreover, in series [8], the “log K” value is reported as 0.699. Further, the MIC in [12] was > 6.25 µg/mL.

Regarding `O=C(CNC(=O)OCc1ccccc1)Oc1ccc(Cl)cc1C(=O)Nc1cccc(Cl)c1`, the IC80 in [1] was > 62.5 µg/mL; in series [2] it was > 62.5 µg/mL; in series [3], 31.2 µg/mL (≈ 66 µM); in series [4], > 62.5 µg/mL; in series [5], 31.2 µg/mL (≈ 66 µM); in series [7], > 62.5 µg/mL. Moreover, the IC80 in [9] is 62.5 µg/mL (≈ 132 µM); in [10], 62.5 µg/mL (≈ 132 µM); in series [11], > 62.5 µg/mL; in [13], > 62.5 µg/mL; in series [14] it was > 62.5 µg/mL; in series [15] it was 62.5 µg/mL (≈ 132 µM). Besides, the IC80 is 62.5 µg/mL (≈ 132 µM) in series [16], > 62.5 µg/mL in series [17], 62.5 µg/mL (≈ 132 µM) in series [18] and > 62.5 µg/mL in [19]. In series [6], this compound showed an inhibition at 6.25 µg/mL of 7%. Moreover, in series [8], the “log K” value is given as 0.6119. The MIC in series [12] was > 6.25 µg/mL.

Values taken from ChEMBL document CHEMBL1154547, “Salicylanilide esters of N-protected amino acids as novel antimicrobial agents” (Bioorg Med Chem Lett, 2009).
